Test results from ChEMBL document CHEMBL3232989, “First identification of boronic species as novel potential inhibitors of the Staphylococcus aureus NorA efflux pump” (J Med Chem, 2014).

What was measured:
[1] = biological target: T1, Quinolone resistance protein NorA (Staphylococcus aureus) (UniProt P0A0J7); test: Inhibition of NorA in fluoroquinolone-resistant Staphylococcus aureus 1199B assessed as potentiation of 4 ug/ml of ciprofloxacin MIC at 100 ug/ml after 24 hrs by microdilution method
T1 sequence (whole entry): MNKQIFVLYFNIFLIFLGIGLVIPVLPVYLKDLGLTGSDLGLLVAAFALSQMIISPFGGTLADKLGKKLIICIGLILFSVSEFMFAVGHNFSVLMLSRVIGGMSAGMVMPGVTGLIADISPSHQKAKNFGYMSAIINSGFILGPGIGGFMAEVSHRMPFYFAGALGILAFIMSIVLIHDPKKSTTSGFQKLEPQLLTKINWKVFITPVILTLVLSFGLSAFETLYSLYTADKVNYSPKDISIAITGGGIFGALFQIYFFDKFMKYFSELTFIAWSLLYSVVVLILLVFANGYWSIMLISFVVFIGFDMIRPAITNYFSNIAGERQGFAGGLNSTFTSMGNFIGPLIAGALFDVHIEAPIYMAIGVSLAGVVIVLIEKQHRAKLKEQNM
In short: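 Combination with ciprofloxacin 4 μg/mL (MIC/4) against SA-1199B in MH broth microdilution, 10^6 CFU/mL, 24 h at 37 °C, read at 620 nm and visually. Compounds are first screened at 100 μg/mL; actives are 2-fold serially diluted. MMC4 is the lowest inhibitor concentration giving antibacterial activity with subinhibitory ciprofloxacin. Duplicates.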

[2] = system: Staphylococcus aureus; test: Toxicity in Staphylococcus aureus ATCC 25923 at 100 ug/ml after 24 hrs by microdilution method; assay type: organism-based
In short: (§1)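 Single-point screen at 100 μg/mL of compound alone in MH broth microdilution, 10^6 CFU/mL, 24 h at 37 °C. Growth is read at 620 nm and visually, giving percent growth inhibition. Compounds inhibiting more than 90% then go to MIC determination. Duplicates.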

[3] = system: Staphylococcus aureus; test: Toxicity in fluoroquinolone-resistant Staphylococcus aureus 1199B expressing NorA at 100 ug/ml after 24 hrs by microdilution method; assay type: organism-based; in short: as §1
[4] = system: Staphylococcus aureus; test: Toxicity in Staphylococcus aureus ATCC 25923 after 24 hrs by microdilution method; assay type: organism-based
In short: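 Mueller–Hinton broth microdilution; inoculum from frozen culture grown 18 h at 37 °C, 10^6 CFU/mL per well. Compounds (10 mg/mL DMSO stock) in 2-fold serial dilutions, highest 128 mg/L, first screened at 100 μg/mL. MIC = complete growth inhibition after 24 h at 37 °C, read at 620 nm and visually; duplicate; ampicillin control.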

Compound	Activity [1]	growth inhibition (GI) [2]	growth inhibition (GI) [3]	MIC [4]
COc1cccc(B(O)O)c1OC	> 128 µg/mL	< 90%	< 90%	>= 64 ug ml-1
OB(O)c1cc(Br)cnc1Cl	32 µg/mL	< 90%	< 90%	>= 64 ug ml-1
Cc1cc(B(OC(C)(C)C(C)(C)O)OC(C)(C)C(C)(C)O)ccn1	> 128 µg/mL	< 90%	< 90%	>= 64 ug ml-1
N#Cc1cnccc1B(O)O	> 128 µg/mL	< 90%	< 90%	>= 64 ug ml-1
CC(C)(O)C(C)(C)OB(OC(C)(C)C(C)(C)O)c1ccc(F)nc1	128 µg/mL	< 90%	< 90%	>= 64 ug ml-1
CC(C)(O)C(C)(C)OB(OC(C)(C)C(C)(C)O)c1cncc(Br)c1	> 128 µg/mL	< 90%	< 90%	>= 64 ug ml-1
N#Cc1c(B(O)O)ccnc1Cl	> 128 µg/mL	< 90%	< 90%	>= 64 ug ml-1
Cc1cc(B(O)O)cnc1N1CCOCC1	64 µg/mL	< 90%	< 90%	>= 64 ug ml-1
O[B-](O)(O)c1cccnc1.[Na+]	128 µg/mL	< 90%	< 90%	>= 64 ug ml-1
Cc1cc(B(O)O)c(C)s1	16 µg/mL	< 90%	< 90%	>= 64 ug ml-1
CSc1ccc(B(OC(C)(C)C(C)(C)O)OC(C)(C)C(C)(C)O)cn1	> 128 µg/mL	< 90%	< 90%	>= 64 ug ml-1
Cn1c(B2OC(C)(C)C(C)(C)O2)cnc1Cl	128 µg/mL	< 90%	< 90%	>= 64 ug ml-1
OB(O)c1cccnc1Br	> 128 µg/mL	< 90%	< 90%	>= 64 ug ml-1
Cc1cccc(C)c1B(O)O	> 128 µg/mL	< 90%	< 90%	>= 64 ug ml-1
CCOc1ncccc1B(O)O	> 128 µg/mL	< 90%	< 90%	>= 64 ug ml-1
CC(C)(O)C(C)(C)OB(OC(C)(C)C(C)(C)O)c1cccnc1C#N	> 128 µg/mL	< 90%	< 90%	>= 64 ug ml-1
OB(O)c1cccnc1	32 µg/mL	< 90%	< 90%	>= 64 ug ml-1
OB(O)c1ccccc1F	16 µg/mL	< 90%	< 90%	>= 64 ug ml-1
CC(C)(O)C(C)(C)OB(OC(C)(C)C(C)(C)O)c1ccc(NCc2ccccc2)nc1	128 µg/mL	< 90%	< 90%	>= 64 ug ml-1
OB(O)c1ccnc(F)c1Cl	16 µg/mL	< 90%	< 90%	>= 64 ug ml-1
CCOC(=O)Nc1ncc(B2OC(C)(C)C(C)(C)O2)s1	> 128 µg/mL	< 90%	< 90%	>= 64 ug ml-1
COc1nccc(B(OC(C)(C)C(C)(C)O)OC(C)(C)C(C)(C)O)c1Cl	32 µg/mL	< 90%	< 90%	>= 64 ug ml-1
OB(O)c1ccccc1 [PHENYLBORONIC ACID]	32 µg/mL	< 90%	< 90%	>= 64 ug ml-1
CC(C)(C)OC(=O)Nc1ncc(B2OC(C)(C)C(C)(C)O2)s1	> 128 µg/mL	< 90%	< 90%	>= 64 ug ml-1

Compound	Activity [1]	growth inhibition (GI) [2]	growth inhibition (GI) [3]	MIC [4]
CC1(C)OB(c2cncs2)OC1(C)C	> 128 µg/mL	< 90%	< 90%	>= 64 ug ml-1
CC(C)(O)C(C)(C)OB(OC(C)(C)C(C)(C)O)c1ccnc(F)c1Cl	16 µg/mL	< 90%	< 90%	>= 64 ug ml-1
CCOc1ccc(B(OC(C)(C)C(C)(C)O)OC(C)(C)C(C)(C)O)cn1	128 µg/mL	< 90%	< 90%	>= 64 ug ml-1
OB(O)c1cccnc1OCc1ccccc1	32 µg/mL	< 90%	< 90%	>= 64 ug ml-1
Cc1cc(B(O)O)cnc1Br	32 µg/mL	< 90%	< 90%	>= 64 ug ml-1
COc1nccc(B(O)O)c1Cl	32 µg/mL	< 90%	< 90%	>= 64 ug ml-1
OB(O)c1cccnc1Cl	> 128 µg/mL	< 90%	< 90%	>= 64 ug ml-1
CC(C)(O)C(C)(C)OB(OC(C)(C)C(C)(C)O)c1cc(Cl)ncc1Cl	32 µg/mL	< 90%	< 90%	>= 64 ug ml-1
CC(C)(O)C(C)(C)OB(OC(C)(C)C(C)(C)O)c1ccncc1	> 128 µg/mL	< 90%	< 90%	>= 64 ug ml-1
Cc1cc(B(OC(C)(C)C(C)(C)O)OC(C)(C)C(C)(C)O)cnc1N1CCOCC1	32 µg/mL	< 90%	< 90%	>= 64 ug ml-1
Cc1c[nH]nc1B(O)O	64 µg/mL	< 90%	< 90%	>= 64 ug ml-1
Cc1cc(B(OC(C)(C)C(C)(C)O)OC(C)(C)C(C)(C)O)cnc1Cl	32 µg/mL	< 90%	< 90%	>= 64 ug ml-1
CC1(C)OB(c2cnn(C(=O)c3ccccc3)c2)OC1(C)C	128 µg/mL	< 90%	< 90%	>= 64 ug ml-1
CCOC(=O)c1ccccc1B(O)O	> 128 µg/mL	< 90%	< 90%	>= 64 ug ml-1
CC(C)(C)OC(=O)n1cccc1B(O)O	> 128 µg/mL	< 90%	< 90%	>= 64 ug ml-1
CC(C)(O)C(C)(C)OB(OC(C)(C)C(C)(C)O)c1ccncc1F	> 128 µg/mL	< 90%	< 90%	>= 64 ug ml-1
CC(C)(O)C(C)(C)OB(OC(C)(C)C(C)(C)O)c1ccc(Cl)nc1	128 µg/mL	< 90%	< 90%	>= 64 ug ml-1
CCc1ccc(B(OC(C)(C)C(C)(C)O)OC(C)(C)C(C)(C)O)cc1	32 µg/mL	< 90%	< 90%	>= 64 ug ml-1
COc1ncccc1B(OC(C)(C)C(C)(C)O)OC(C)(C)C(C)(C)O	> 128 µg/mL	< 90%	< 90%	>= 64 ug ml-1
CC(C)(O)C(C)(C)OB(OC(C)(C)C(C)(C)O)c1ccncc1C#N	> 128 µg/mL	< 90%	< 90%	>= 64 ug ml-1
CC1(C)OB(c2cnc(-c3ccccc3)n2C(=O)c2ccccc2)OC1(C)C	32 µg/mL	< 90%	< 90%	>= 64 ug ml-1
OB(O)c1ccc(F)nc1	32 µg/mL	< 90%	< 90%	>= 64 ug ml-1
COC(=O)[C@H]1[C@H]2C[C@@H]3c4[nH]c5cc(OC)ccc5c4CCN3C[C@H]2C[C@@H](OC(=O)c2cc(OC)c(OC)c(OC)c2)[C@@H]1OC [RESERPINE]	4 µg/mL			>= 64 ug ml-1
